Laboratory results taken from ChEMBL document CHEMBL2429830, “Antimycobacterial labdane diterpenes from Leucas stelligera” (J Nat Prod, 2013).
Converted amounts (≈) assume the structure as drawn. The source made the active and inactive calls. The rule behind the calls is not given here.

Key:
[1] = tested on: Mycobacterium tuberculosis; experiment: Antimycobacterial activity against Mycobacterium tuberculosis H37Ra assessed as inhibition of cell viability measured on day 8 by XTT assay in presence of menadione; type: functional, organism-based; conditions: 192 h
How it was run: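 H37Ra log-phase culture grown in M. pheli medium at 37 °C, sonicated, then seeded at about 10^5 cells/mL. Serial dilutions of DMSO-dissolved samples were tested, with isoniazid as positive control, at 37 °C in a CO2 incubator for 8 days. Viability was read by XTT (200 μM, 20 min) then menadione (60 μM, 40 min), OD470. IC50 and IC90 came from dose-response curves.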

[2] = tested on: Mycolicibacterium smegmatis; experiment: Antimycobacterial activity against Mycobacterium smegmatis MC2 155 assessed as inhibition of cell viability at IC90 measured on day 3 by XTT assay in presence of menadione relative to control; type: functional, str. MC2 155
THP-1 [3] = experiment: Cytotoxicity against human THP1 cells assessed as growth inhibition at IC90 after 72 hrs by MTT assay relative to control; type: functional
How it was run: (§1)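 Viability by MTT (1 h, 37 °C), formazan taken up in 2-propanol 4 h, absorbance 490 nm against cell-free blank. Medium with matching DMSO served as 100% growth.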

HepG2 [4] = experiment: Cytotoxicity against human HepG2 cells assessed as growth inhibition at IC90 after 120 hrs by MTT assay relative to control; type: functional
How it was run: (§2)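 MTT (10 μL of 5 mg/mL) added for 1 h at 37 °C. Formazan dissolved in 2-propanol for 4 h, read at 490 nm against cell-free blank. DMSO-carrier wells taken as 100% growth.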

MCF7 [5] = experiment: Cytotoxicity against human MCF7 cells assessed as growth inhibition at IC90 after 192 hrs by MTT assay relative to control; type: functional
How it was run: (§3)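 MCF-7 cells at ~10^5 cells/mL, 24 h adherence at 37 °C. MTT read-out: 1 h with MTT at 37 °C, then 2-propanol solubilization for 4 h, OD 490 nm versus cell-free wells. Growth expressed relative to DMSO-only controls (100%).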

THP-1 [6] = experiment: Cytotoxicity against human THP1 cells assessed as growth inhibition at 100 ug/mL after 72 hrs by MTT assay relative to control; type: functional; conditions: THP-1, 72 h, read-out: GI; how it was run: as §1
Escherichia coli [7] = experiment: Antibacterial activity against Escherichia coli DH5[alpha] assessed as growth inhibition at IC90 after 6 hrs relative to control; type: functional
MCF7 [8] = experiment: Cytotoxicity against human MCF7 cells assessed as growth inhibition at 100 ug/mL after 192 hrs by MTT assay relative to control; type: functional; conditions: MCF7, 192 h, read-out: GI; how it was run: as §3
HepG2 [9] = experiment: Cytotoxicity against human HepG2 cells assessed as growth inhibition at 100 ug/mL after 120 hrs by MTT assay relative to control; type: functional; conditions: HepG2, 120 h, read-out: GI; how it was run: as §2
THP-1 [10] = experiment: Cytotoxicity against human THP1 cells assessed as growth inhibition after 72 hrs by MTT assay; type: functional; conditions: THP-1, 72 h; how it was run: as §1
MCF7 [11] = experiment: Cytotoxicity against human MCF7 cells assessed as growth inhibition after 192 hrs by MTT assay; type: functional; conditions: MCF7, 192 h
How it was run: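 MCF-7 cells at ~10^5 cells/mL, 24 h adherence at 37 °C. […] MTT read-out: 1 h with MTT at 37 °C, then 2-propanol solubilization for 4 h, OD 490 nm versus cell-free wells. Growth expressed relative to DMSO-only controls (100%).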

HepG2 [12] = experiment: Cytotoxicity against human HepG2 cells assessed as growth inhibition after 120 hrs by MTT assay; type: functional; conditions: HepG2, 120 h; how it was run: as §2
[13] = tested on: Mycobacterium tuberculosis; experiment: Antimycobacterial activity against Mycobacterium tuberculosis H37Ra assessed as inhibition of cell viability at 100 ug/mL measured on day 8 by XTT assay in presence of menadione; type: functional, organism-based
How it was run: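 M. tuberculosis H37Ra (ATCC 25177) grown aerobically to log phase in M. pheli medium at 37 °C, 150 rpm, then sonicated 2 min. About 10^5 cells/mL, 250 μL per well, exposed to DMSO-dissolved samples at 100 μg/mL and incubated at 37 °C in a CO2 incubator. Day 8 read-out: OD470 blank, XTT 200 μM for 20 min, menadione 60 μM for 40 min, then OD470.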

Escherichia coli [14] = experiment: Antibacterial activity against Escherichia coli DH5[alpha] assessed as growth inhibition after 6 hrs; type: functional
[15] = tested on: Mycolicibacterium smegmatis; experiment: Antimycobacterial activity against Mycobacterium smegmatis MC2 155 assessed as inhibition of cell viability measured on day 3 by XTT assay in presence of menadione; type: functional; conditions: str. MC2 155, 72 h
How it was run: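 M. smegmatis mc2 155 in microplate wells; on day 3, OD470 read as blank, then XTT (200 μM) added, shaken 1 min and held 20 min at 37 °C. Menadione (60 μM) was then added, mixed 1 min and held another 20 min at 37 °C before the final OD470 reading.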

`NNC(=O)c1ccncc1` [ISONIAZID] showed an IC90 [1] of 0.055 µg/mL.
For `C[C@@H]1CC[C@H]2C(C)(C)CCC[C@]2(C)[C@@]12CC[C@]1(CO[C@H](O)C1)O2`, the “inhibition (INH)” value [2] was 47.83%, the “growth inhibition (GI)” value (THP-1 [3]) was 8.18% and the “growth inhibition (GI)” value (HepG2 [4]) was 6.92%. The “growth inhibition (GI)” value (MCF7 [5]) was 28.98%, the IC50 [1] was 5.55 µg/mL and the IC90 [1] was 14.9 µg/mL. For the same compound, the inhibition of growth at 100 µg/mL (THP-1 [6]) was 21.7%, the “growth inhibition (GI)” value (Escherichia coli [7]) was 23.15% and the inhibition of growth at 100 µg/mL (MCF7 [8]) was 42.4%. For the same compound, the inhibition of growth at 100 µg/mL (HepG2 [9]) was 14.4%.
With `C[C@@H]1CC[C@H]2C(C)(C)CCC[C@]2(C)[C@@]1(O)CC/C(=C/CO)CO` the “inhibition (INH)” value [2] was 30.57%, the “growth inhibition (GI)” value (THP-1 [3]) was 9.07% and the “growth inhibition (GI)” value (HepG2 [4]) was 21.48%. For the same compound, the “growth inhibition (GI)” value (MCF7 [5]) was 3.54%, the IC50 [1] was 9.8 µg/mL and the inhibition of growth at 100 µg/mL (THP-1 [6]) was 9.07%. The “growth inhibition (GI)” value (Escherichia coli [7]) was 11.47%, the inhibition of growth at 100 µg/mL (MCF7 [8]) was 3.54% and the inhibition of growth at 100 µg/mL (HepG2 [9]) was 21.5%.
`C=C[C@](C)(O)CC[C@@H]1[C@@]2(C)CCCC(C)(C)[C@H]2CC[C@@]1(C)O` showed an IC50 [1] of 5.95 µg/mL and an inhibition of growth at 100 µg/mL (THP-1 [6]) of 96.4%.
Compound `CC(=O)O[C@H]1C(=O)[C@@]2(C)[C@H]([C@H](OC(=O)c3ccccc3)[C@]3(O)C[C@H](OC(=O)[C@H](O)[C@@H](NC(=O)c4ccccc4)c4ccccc4)C(C)=C1C3(C)C)[C@]1(OC(C)=O)CO[C@@H]1C[C@@H]2O` [PACLITAXEL] has an IC90 (THP-1 [10]) of 98.6 µg/mL (≈ 115 µM), an inhibition of growth at 100 µg/mL (THP-1 [6]) of 82.5% and an IC90 (MCF7 [11]) of 107 µg/mL (≈ 125 µM). For the same compound, the inhibition of growth at 100 µg/mL (MCF7 [8]) was 86.7%, the IC90 (HepG2 [12]) was 78.9 µg/mL (≈ 92.4 µM) and the inhibition of growth at 100 µg/mL (HepG2 [9]) was 87.9%.
`COc1cc(O)c2c(=O)cc(-c3ccc(O)c(OC)c3)oc2c1` was tested, and the inhibition [13] was “inactive”.
For `CO[C@H]1/C=C/O[C@@]2(C)Oc3c(C)c(O)c4c(O)c(c(/C=N/N5CCN(C)CC5)c(O)c4c3C2=O)NC(=O)/C(C)=C\C=C\[C@H](C)[C@H](O)[C@@H](C)[C@@H](O)[C@@H](C)[C@H](OC(C)=O)[C@@H]1C` [RIFAMPIN], the IC90 (Escherichia coli [14]) was 0.5 µg/mL (≈ 0.608 µM) and the IC90 [15] was 0.2 µg/mL.
